Hits are enriched below; roughly 1.7% of the tested compounds scored in any of these assays.
ZTA counter = ZTA (EBV) inhibition in EBNA-1 counter-screen. P03206. ZTA-DNA binding, fluorescence polarization. inhibition, % at 11 µM. hit rate 0.15% among 320,000; in the data active means inhibition above about 33%
UBC13 polyUb = human UBC13 polyubiquitination inhibition; P61088; UBC13 polyubiquitin chain formation, TR-FRET; inhibition, % at 20 µM; hit rate 0.47% among 330,000; AID 485273; in the data active means inhibition above about 45%, passing the limit was not always enough
Apaf-1 inh = human Apaf-1 inhibition; inhibition, % at 20 µM; reconstituted apoptosome caspase-3 activity, DEVD-Rh110 fluorescence; O14727; AID 489030; hit rate 0.71% among 330,000; active means inhibition of at least 40% at 20 µM;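 further: plate controls were DMSO wells for no effect and DEVD-CHO caspase inhibitor wells for full effect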
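Material: reconstituted apoptosome with Apaf-1, cytochrome c, caspase-9, procaspase-3, dATP; medium: pH 7.5 Hepes buffer with CHAPS, BSA, DTT; also added: cytochrome c and DEVD-Rh110 substrate; timing: 30 min plus 50 min, RT; signal: Rh110 fluorescence intensity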
EBNA-1 inhibitor = blocks EBNA-1 binding to DNA; EBNA-1 DNA binding, fluorescence polarization; inhibition, % at 14.8 µM; hit rate 0.34% among 300,000; in the data active means inhibition above about 28%
PREPL inhibitor = inhibitors of human prolyl oligopeptidase-like enzyme PREPL; inhibition, % at 5.96 µM; hit rate 0.68% among 320,000; recombinant PREPL, fluorescence polarization activity-based probe; in the data active means inhibition above about 43%;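 further: 0% = enzyme with DMSO and 100% = wells lacking enzyme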
Target sequence (Q4J6C6 whole entry, looked up): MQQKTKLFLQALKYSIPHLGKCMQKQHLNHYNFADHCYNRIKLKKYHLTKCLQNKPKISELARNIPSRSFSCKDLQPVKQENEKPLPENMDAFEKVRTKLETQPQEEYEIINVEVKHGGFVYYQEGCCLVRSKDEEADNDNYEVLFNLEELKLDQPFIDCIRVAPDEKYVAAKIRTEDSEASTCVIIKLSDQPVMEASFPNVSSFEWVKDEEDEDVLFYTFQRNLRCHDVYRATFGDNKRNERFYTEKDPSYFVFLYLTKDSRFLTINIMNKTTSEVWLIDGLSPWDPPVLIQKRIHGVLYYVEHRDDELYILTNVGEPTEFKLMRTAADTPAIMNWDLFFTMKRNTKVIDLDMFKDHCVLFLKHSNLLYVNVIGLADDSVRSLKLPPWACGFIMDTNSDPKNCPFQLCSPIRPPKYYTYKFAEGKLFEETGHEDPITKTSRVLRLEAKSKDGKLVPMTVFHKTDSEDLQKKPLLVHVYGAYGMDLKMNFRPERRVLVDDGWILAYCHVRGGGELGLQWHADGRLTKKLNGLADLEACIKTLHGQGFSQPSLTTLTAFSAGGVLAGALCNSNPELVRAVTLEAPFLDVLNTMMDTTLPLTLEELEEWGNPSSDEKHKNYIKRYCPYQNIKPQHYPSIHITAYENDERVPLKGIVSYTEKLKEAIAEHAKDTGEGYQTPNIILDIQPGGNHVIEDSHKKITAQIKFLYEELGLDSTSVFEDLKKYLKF
Apaf-1 inh conf = Apaf-1 inhibition, single-dose confirmed; inhibition, % at 20 µM; hit rate 25% among 1,800; shares compounds with Apaf-1 inh; reconstituted apoptosome, caspase-3 DEVD-Rh110 fluorescence;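 active means mean inhibition of at least 40% at 20 µM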;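 further: plate controls were DMSO wells for no effect and DEVD-CHO caspase inhibitor control wells for full effect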
Rh110 quench = counter-screen for Apaf-1 inhibitors: fluorescence interference; Rh110 fluorescence interference, quenched caspase reaction; shares compounds with Apaf-1 inh; activation (fluorescence interference), % at 20 µM; 1,800 tested, under 10 active;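 active means signal rise of 40% or more at 20 µM, treated as a fluorescence artifact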
Fluor interf inh = Apaf-1 inhibitor counter-screen fluorescence artifact. shares compounds with Apaf-1 inh. IC50, µM. AID 588538. fluorescence interference counterscreen, Apaf-1 assay format. 460 tested, under 10 active; call rule not given here
* hit, by the source's call.

How did CCC(C)(C)C1CCC(=NNc2nc3ccccc3[nH]2)CC1 (stereo not given) do in these assays?
ZTA counter: -21.9; UBC13 polyUb: -17.1; Apaf-1 inh: 7.2; EBNA-1 inhibitor: -2.8; PREPL inhibitor: 29.1

Results for Cc1cccc(N(C(=O)c2snc(C(N)=O)c2N)C(C(=O)NC2CCCC2)c2ccncc2)c1 (stereo not given) ?
ZTA counter: -0.2; UBC13 polyUb: 25.1; Apaf-1 inh: 4.4; EBNA-1 inhibitor: 7.4; PREPL inhibitor: -4.4

How did Cc1ccc(C(=O)CSC2=C(C#N)C(c3ccco3)C3=C(CC(C)(C)CC3=O)N2)cc1 (stereo not given) do in these assays?
ZTA counter: 11.3; UBC13 polyUb: -2.8; Apaf-1 inh: 8.7; EBNA-1 inhibitor: -1.7; PREPL inhibitor: 18.9

What do the screens show for `CC(C)NC(=O)c1sc2nc3c(c(-c4cccs4)c2c1N)CN(C)CC3`?
ZTA counter: 10.8; UBC13 polyUb: -70.3; Apaf-1 inh: 39.1; EBNA-1 inhibitor: -6.3; PREPL inhibitor: 24.5

Results for CCn1c2ccccc2c2c3ncc4cccn4c3ccc21 ?
ZTA counter: -4.9; UBC13 polyUb: -19.5; Apaf-1 inh: 61.7*; EBNA-1 inhibitor: 12.9; PREPL inhibitor: 6.3; Apaf-1 inh conf: 18.6; Rh110 quench: 6.5

How did O=C(C1CCCN(S(=O)(=O)c2cnc[nH]2)C1)N1CCN(Cc2ccccc2)CC1 (stereo not given) do in these assays?
ZTA counter: -8.7; UBC13 polyUb: -3.5; Apaf-1 inh: 40.5*; EBNA-1 inhibitor: -6.2; PREPL inhibitor: -8.9; Apaf-1 inh conf: 3.2; Rh110 quench: 42.8*

Results for Cc1ccc(-c2[nH]nc3c2C(c2ccsc2)C(C#N)=C(N)O3)cc1 (stereo not given) ?
ZTA counter: -22.4; UBC13 polyUb: 5.8; Apaf-1 inh: 14.1; EBNA-1 inhibitor: 0.3; PREPL inhibitor: -4.6

Results for CCn1c(SCC(=O)Nc2c(C)n(C)n(-c3ccccc3)c2=O)nc2c1c(=O)n(C)c(=O)n2C ?
ZTA counter: -17.9; UBC13 polyUb: 4.2; Apaf-1 inh: 1.0; EBNA-1 inhibitor: -3.0; PREPL inhibitor: 2.4

Results for CCOC(=O)c1cnc(-n2nc(C)cc2C)nc1NC1CCCCC1 ?
ZTA counter: -1.1; UBC13 polyUb: 15.8; Apaf-1 inh: 41.7*; EBNA-1 inhibitor: 5.1; PREPL inhibitor: 7.5; Apaf-1 inh conf: 19.4; Rh110 quench: -2.7

What do the screens show for `CC1=NN(c2ccc(S(=O)(=O)O)cc2Cl)C(=O)C1`?
ZTA counter: 7.0; UBC13 polyUb: -12.4; Apaf-1 inh: 66.2*; EBNA-1 inhibitor: -11.4; PREPL inhibitor: -1.7; Apaf-1 inh conf: 18.7; Rh110 quench: -2.6

Results for CCOC(=O)c1cccc(NC(=O)/C=C/c2ccc3c(c2)OCO3)c1 ?
ZTA counter: 13.7; UBC13 polyUb: -11.1; Apaf-1 inh: 6.7; EBNA-1 inhibitor: 6.8; PREPL inhibitor: -5.0

How did COC(=O)C1=C(C)NC(C)=C(C(=O)OC)C1c1cn(-c2ccccc2)nc1-c1ccco1 do in these assays?
ZTA counter: 0.2; UBC13 polyUb: 7.8; Apaf-1 inh: 7.8; EBNA-1 inhibitor: 10.5; PREPL inhibitor: -4.6

Results for CN(C)C=Nc1nonc1-c1ccccc1 ?
ZTA counter: 1.2; UBC13 polyUb: -5.1; Apaf-1 inh: -4.0; EBNA-1 inhibitor: -9.9; PREPL inhibitor: 11.1

How did O=C(NC1=C(Nc2ccc(Cl)cc2)C(=O)c2ccccc2C1=O)c1ccccc1 do in these assays?
ZTA counter: -1.3; UBC13 polyUb: -136.0; Apaf-1 inh: 53.5*; EBNA-1 inhibitor: 0.3; PREPL inhibitor: 27.2; Apaf-1 inh conf: 41.9*; Rh110 quench: -4.7; Fluor interf inh: >100

How did c1ccc(-c2sc3ccccc3c2-c2ccc(OCCN3CCCCC3)cc2)cc1 do in these assays?
UBC13 polyUb: 42.6; Apaf-1 inh: 52.5*; PREPL inhibitor: 6.1; Apaf-1 inh conf: 5.5; Rh110 quench: 9.1

Results for CC1(OC(=O)C2CCCC2)C(=O)C=C2C=C(c3ccsc3)N(CCc3ccccn3)C=C2C1=O (stereo not given) ?
ZTA counter: -3.9; UBC13 polyUb: -36.4; Apaf-1 inh: 32.6; EBNA-1 inhibitor: -9.8; PREPL inhibitor: 27.0

Results for NC1=NC[C@H](Cc2ccccc2)N1CC1CCCCC1 ?
ZTA counter: -7.8; UBC13 polyUb: 3.6; Apaf-1 inh: 13.7; EBNA-1 inhibitor: 2.2; PREPL inhibitor: 6.1

What do the screens show for `Clc1ccc(C2=Nn3c(nnc3-c3n[nH]c4c3CCC4)SC2)cc1Cl`?
ZTA counter: 17.5; UBC13 polyUb: 13.3; Apaf-1 inh: 42.9*; EBNA-1 inhibitor: 5.4; PREPL inhibitor: 8.9; Apaf-1 inh conf: 34.1; Rh110 quench: 3.7

Results for CN1CCC[C@@H]1CCNC(=O)c1c(-c2ccc3c(c2)OCO3)noc1-c1ccsc1 ?
UBC13 polyUb: 5.6; Apaf-1 inh: 40.4*; PREPL inhibitor: 14.2; Apaf-1 inh conf: 11.4; Rh110 quench: 7.5

How did O=C1C=C(Nc2ccccc2)c2ccccc2C1=O do in these assays?
UBC13 polyUb: -287.1; Apaf-1 inh: 91.9*; Apaf-1 inh conf: 91.5*; Rh110 quench: -2.8; Fluor interf inh: >100

How did CCC12CCCN3CCc4c(n(c5ccccc45)C(O)(C(=O)OC)C1)C32 (stereo not given) do in these assays?
ZTA counter: 2.5; UBC13 polyUb: -10.1; Apaf-1 inh: 40.9*; EBNA-1 inhibitor: -2.5; PREPL inhibitor: 9.7; Apaf-1 inh conf: 17.7; Rh110 quench: -0.3

How did COc1ccc(C2C(C(=O)c3ccco3)=C(O)C(=O)N2CCCn2ccnc2)c(OC)c1 (stereo not given) do in these assays?
ZTA counter: -10.6; UBC13 polyUb: -45.9; Apaf-1 inh: 57.2*; EBNA-1 inhibitor: 1.0; PREPL inhibitor: 12.5; Apaf-1 inh conf: 3.8; Rh110 quench: -16.2

How did CCOC(=O)N1CCN(C2=C(NS(=O)(=O)c3ccccc3)C(=O)c3ccccc3C2=O)CC1 do in these assays?
ZTA counter: 11.8; UBC13 polyUb: -55.2; Apaf-1 inh: 48.5*; EBNA-1 inhibitor: 2.0; PREPL inhibitor: 7.6; Apaf-1 inh conf: 24.1; Rh110 quench: 0.1

How did Cc1ccc(Cn2ncc(Cl)c(Cl)c2=O)cc1 do in these assays?
ZTA counter: 1.8; UBC13 polyUb: 21.9; Apaf-1 inh: 2.4; EBNA-1 inhibitor: -3.9; PREPL inhibitor: 0.0

How did CN(C)CCCNC(=O)C[C@H]1C[C@H](C(=O)N2CCCCC2)[C@@]2(CCc3ccccc3)c3[nH]c4cc(-c5ccco5)ccc4c3CCN2C1=O do in these assays?
Apaf-1 inh: 71.5*; Apaf-1 inh conf: 27.7; Rh110 quench: 11.2

Results for O=C(Nc1ccccc1F)c1ccc2c(c1)CCN2S(=O)(=O)c1ccccc1 ?
ZTA counter: 1.0; UBC13 polyUb: 10.5; Apaf-1 inh: 10.9; EBNA-1 inhibitor: 6.1; PREPL inhibitor: -12.9

Results for COc1ccc(CN2CCC(C(=O)Nc3ccc(Oc4cccnc4)cc3)CC2)cc1 ?
ZTA counter: 5.3; UBC13 polyUb: 5.4; Apaf-1 inh: 58.4*; EBNA-1 inhibitor: 2.9; PREPL inhibitor: -4.2; Apaf-1 inh conf: 16.9; Rh110 quench: 15.7

How did Cc1[nH]c2ccccc2c1C(C#N)(C#N)C1C(=O)c2ccccc2C1=O do in these assays?
ZTA counter: -13.0; UBC13 polyUb: -177.7; Apaf-1 inh: 72.5*; EBNA-1 inhibitor: 2.7; PREPL inhibitor: 23.4; Apaf-1 inh conf: 44.6*; Rh110 quench: 0.0; Fluor interf inh: >100

Results for O=C(CSc1nnc(Nc2ccccc2F)s1)c1cc2ccccc2o1 ?
ZTA counter: -4.6; UBC13 polyUb: -16.5; Apaf-1 inh: 14.3; EBNA-1 inhibitor: 3.3; PREPL inhibitor: -39.6
